pIC50: −log10 of the molar value. Where only a bound is given, the exact number is not on record here.

In series [1] the test system is MCF-7/TamR. Description: Proliferation of breast cancer cells, MCF-7/TamR. In kind it is cell-based. The settings on record: Homo sapiens, MCF7, 120 h, read-out: IC50, proliferation. Put shortly: (§1)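 Cells grown in phenol red-free DMEM with 5% FBS at 37 °C, 5% CO2. MCF-7/TamR cells were derived by prolonged 4-hydroxytamoxifen exposure. Cells seeded at 50000/well, then treated 5 days with test compound at six doses from 10−10 to 10−5 M, with DMSO vehicle. Viable cells counted by Coulter counter. Survival expressed as a percentage of vehicle, and IC50 taken from dose–response curves.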

Series [2] relates to MCF-7. Put plainly: Proliferation of breast cancer cells, MCF-7. It counts as cell-based. The settings on record: Homo sapiens, MCF7, 120 h, read-out: IC50, proliferation. Put shortly: as §1
Series [3] deals with T1, ERα (Homo sapiens, UniProt P03372).
T1 sequence (P03372 1-595): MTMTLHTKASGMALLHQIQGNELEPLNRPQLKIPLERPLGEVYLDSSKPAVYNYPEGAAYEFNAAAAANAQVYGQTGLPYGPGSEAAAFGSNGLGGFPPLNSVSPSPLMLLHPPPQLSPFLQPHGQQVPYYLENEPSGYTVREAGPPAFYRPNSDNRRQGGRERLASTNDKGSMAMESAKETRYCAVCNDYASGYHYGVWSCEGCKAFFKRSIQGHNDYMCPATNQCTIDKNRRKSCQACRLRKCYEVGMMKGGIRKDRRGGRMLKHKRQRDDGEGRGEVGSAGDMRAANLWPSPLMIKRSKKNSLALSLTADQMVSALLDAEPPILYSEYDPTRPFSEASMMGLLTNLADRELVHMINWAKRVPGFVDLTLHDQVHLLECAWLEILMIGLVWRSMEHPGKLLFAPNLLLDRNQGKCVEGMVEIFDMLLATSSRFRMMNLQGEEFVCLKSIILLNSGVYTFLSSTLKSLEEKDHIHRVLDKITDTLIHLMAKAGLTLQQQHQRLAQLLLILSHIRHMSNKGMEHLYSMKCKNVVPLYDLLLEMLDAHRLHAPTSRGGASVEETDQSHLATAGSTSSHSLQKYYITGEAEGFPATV
Description: Western blot of ERα downregulation in T47D/PKCα cells. In kind it is cell-based. Conditions: dose range 0.03–1 μM. (In general: A western blot detects proteins with antibodies after separation by electrophoresis.)

Series [4] deals with T47D-kb-Luc cells. Put plainly: T47D-kb-Luc ERE luciferase reporter gene assay. It counts as cell-based, human. The settings on record: at 1 nM, in the presence of 0.01 nM estradiol (E2). Put shortly: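 Stably transfected T47D-kb-Luc reporter cells were stimulated with estradiol at 10−11 M plus test compound at 0.1, 1 or 10 nM. ERE-driven activity was read as relative luciferase units and normalized to the estradiol-only control. Run in quadruplicate in at least three separate experiments, reported as mean ± SD (%).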
Background: Reporter assays use an easily measured gene product as a stand-in for the process of interest.

Series [5] concerns the target T1, ERα. Put plainly: Western blot of ERα downregulation in T47D cells. In kind it is cell-based. The settings on record: dose range 0.03–1 μM.
Series [6] in a line: Stability in culture media in vitro. In kind it is in vitro ADME. The settings on record: dissolved in ethanol then diluted in culture media for an extended period of time.
For series [7] the following is noted: patients, cited from earlier work.

`CC/C(=C(\c1ccc(O)cc1)c1ccc(OCCN(C)C)cc1)c1ccccc1` [Compound 4-OHT, 4-hydroxytamoxifen]: the results for the pIC50 in series [1] and in series [2] were 4.66 and 8.48, respectively.
`C[C@]12CC[C@@H]3c4ccc(B(O)O)cc4C[C@@H](CCCCCCCCC[S+]([O-])CCCC(F)(F)C(F)(F)F)[C@H]3[C@@H]1CC[C@@H]2O` (stereo partly drawn) [Compound 5, ((7R,8R,9S,13S,14S,17S)-17-Hydroxy-13-methyl-7-(9-((4,4,5,5,5-pentafluoropentyl)sulfinyl)nonyl)-7,8,9,11,12,13,14,15,16,17-deca-hydro-6H-cyclopenta[a]phenanthren-3-yl)boronic Acid]: the ER downregulation level entry in series [3] and in series [5] was “greater than 50%” in each case. Further, the “inhibition of E2-induced luciferase (ERE activity)” value in series [4] was “completely blocking the estrogen response element (ERE) activity”. In addition, the “metabolic stability in vitro” value in series [6] is “metabolic stability was later confirmed in vitro”.
Take `C[C@]12CC[C@@H]3c4ccc(O)cc4C[C@@H](CCCCCCCCC[S+]([O-])CCCC(F)(F)C(F)(F)F)[C@H]3[C@@H]1CC[C@@H]2O` (stereo partly shown) [fulvestrant]: the ER downregulation level result in series [3] and in series [5] was “greater than 50%” each time. Besides, in series [7] (500 mg im, FINDER1 and FINDER2 clinical trials ref 3, 5), the peak blood concentration was under 25 ng/mL. For the same molecule, the “time to reach steady-state serum concentration” value in series [7] (im monthly dose of 250 mg ref 4) is given as “over 3 months”.

The record behind these values is paper PMC5499704 (Journal of medicinal chemistry, 2016).
